Experimental findings from ChEMBL document CHEMBL3734650, “Synthesis and activity of novel 16-dehydropregnenolone acetate derivatives as inhibitors of type 1 5α-reductase and on cancer cell line SK-LU-1” (Bioorg Med Chem, 2015) are described below.

SMILES strings stand for the structures. Calls of active or inactive are those of the source. The calls are words filed in the database; no cut-off is given here.

One assay relates to PC-3. The assay is described as follows: (§1) Cytotoxicity against human PC3 cells assessed as growth inhibition at 50 uM. It counts as functional. A digest of the protocol:
(§2)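 Growth inhibition calculated from absorbance as 100 − (sample absorbance / vehicle absorbance × 100).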

Another assay has as its system MCF7. Put plainly: Cytotoxicity against human MCF7 cells as growth inhibition at 50 uM. Conditions: for inhibition of growth at 50 µM: read-out: GI. It counts as functional. The method, boiled down:
as §2

The test system of the next assay is SK-LU-1. Put plainly: (§3) Cytotoxicity against human SKLU1 cells as growth inhibition at 50 uM. The class given is functional. The method, boiled down:
as §2

The target in assay [1] is T1, 3-oxo-5-alpha-steroid 4-dehydrogenase 1 (Rattus norvegicus, UniProt P24008).
T1 sequence (P24008 whole entry): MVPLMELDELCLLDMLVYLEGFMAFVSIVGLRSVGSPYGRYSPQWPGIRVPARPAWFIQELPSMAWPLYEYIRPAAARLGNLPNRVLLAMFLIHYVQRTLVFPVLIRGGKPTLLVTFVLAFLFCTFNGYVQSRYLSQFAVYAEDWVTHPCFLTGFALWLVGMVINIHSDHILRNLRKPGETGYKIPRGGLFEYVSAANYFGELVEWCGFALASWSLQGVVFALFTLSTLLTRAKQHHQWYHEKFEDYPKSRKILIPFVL
Put plainly: Inhibition of rat liver type 1 5alpha-reductase assessed as transformation of testosterone to dihydrotestosterone. A digest of the protocol:
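Enzyme source: liver microsomes from overnight-fasted adult rats (8-month, 500 g), prepared in buffer A (20 mM sodium phosphate pH 6.5, 0.32 M sucrose, 0.1 mM DTT) at 4 °C, resuspended at 20 mg protein/mL. Inhibitors at 1 × 10⁻¹⁰ to 10⁻⁴ M. Radiolabelled T→DHT conversion quantified from TLC-plate radioactivity. IC50 taken from inhibition curves.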

A further assay deals with T2, Androgen receptor (Rattus norvegicus, UniProt P15207).
T2 sequence (P15207 whole entry): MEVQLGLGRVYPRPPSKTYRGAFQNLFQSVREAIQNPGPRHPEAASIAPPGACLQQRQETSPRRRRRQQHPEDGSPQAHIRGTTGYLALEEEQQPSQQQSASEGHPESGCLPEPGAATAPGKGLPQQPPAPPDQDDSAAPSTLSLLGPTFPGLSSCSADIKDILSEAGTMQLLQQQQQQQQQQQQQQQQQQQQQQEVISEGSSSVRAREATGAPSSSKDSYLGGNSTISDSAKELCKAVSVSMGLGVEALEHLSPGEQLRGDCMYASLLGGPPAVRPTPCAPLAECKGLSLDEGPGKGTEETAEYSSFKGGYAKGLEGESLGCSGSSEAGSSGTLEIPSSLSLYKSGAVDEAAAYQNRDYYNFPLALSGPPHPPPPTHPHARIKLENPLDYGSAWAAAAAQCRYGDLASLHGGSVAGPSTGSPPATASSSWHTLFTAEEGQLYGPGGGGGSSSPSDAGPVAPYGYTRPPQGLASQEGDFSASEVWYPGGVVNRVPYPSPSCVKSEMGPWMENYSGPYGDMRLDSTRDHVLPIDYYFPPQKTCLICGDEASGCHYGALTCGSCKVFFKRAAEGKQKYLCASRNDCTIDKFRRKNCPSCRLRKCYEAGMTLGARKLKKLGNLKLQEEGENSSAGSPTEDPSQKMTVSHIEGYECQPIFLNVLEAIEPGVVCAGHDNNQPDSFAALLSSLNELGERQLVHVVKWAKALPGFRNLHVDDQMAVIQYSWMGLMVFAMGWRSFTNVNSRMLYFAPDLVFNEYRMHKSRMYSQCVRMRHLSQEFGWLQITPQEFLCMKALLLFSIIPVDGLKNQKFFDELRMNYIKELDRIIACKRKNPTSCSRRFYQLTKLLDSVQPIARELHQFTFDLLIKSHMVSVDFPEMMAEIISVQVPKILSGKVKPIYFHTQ
The assay is described as follows: Displacement of [3H}-MIB from rat prostate cytosol androgen receptor assessed as relative binding affinity.

The test system of assay [2] is Syrian golden hamster. The assay is described as follows: Increase of diameter of pigmented spot of flank organs in gonadectomized golden hamster at 2 mg/kg, sc qd for 6 days co-administered with 1 mg/kg of testosterone (reference value: 2.03 +/- 0.63 millimeter). It counts as functional, Mesocricetus auratus.
Assay [3] relates to Syrian golden hamster. The assay is described as follows: Increase of prostate weight in gonadectomized golden hamster at 2 mg/kg, sc qd for 6 days co-administered with 1 mg/kg of testosterone (reference value: 50.4 +/- 9.9 mg). It counts as functional, Mesocricetus auratus, Prostate gland.
Assay [4] deals with Syrian golden hamster. Put plainly: Increase of seminal vesicles weight in gonadectomized golden hamster at 2 mg/kg, sc qd for 6 days co-administered with 1 mg/kg of testosterone (reference value: 96.11 +/- 12.5 mg). The class given is functional, Mesocricetus auratus.
The nature of assay [5]: as §1. The class given is functional. The note with it: PC-3, read-out: GI. A digest of the protocol:
as §2

Assay [6] can be described thus: as §3. The class given is functional. The note with it: SK-LU-1, read-out: GI. A digest of the protocol:
as §2

Assay [7] addresses T3, 3-oxo-5-alpha-steroid 4-dehydrogenase 2 (Homo sapiens, UniProt P31213).
T3 sequence (P31213 whole entry): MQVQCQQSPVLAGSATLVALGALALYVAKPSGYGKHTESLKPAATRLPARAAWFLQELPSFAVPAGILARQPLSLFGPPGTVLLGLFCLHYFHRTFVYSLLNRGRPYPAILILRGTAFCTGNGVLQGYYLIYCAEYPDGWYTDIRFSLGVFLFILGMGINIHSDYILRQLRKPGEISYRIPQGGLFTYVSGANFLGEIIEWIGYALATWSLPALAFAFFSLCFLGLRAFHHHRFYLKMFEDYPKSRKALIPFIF
Put plainly: Inhibition of human prostate type 2 5alpha-reductase assessed as transformation of testosterone to dihydrotestosterone. It counts as tissue-based, Prostate gland. The method, boiled down:
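Enzyme source: normal prostate from a person, homogenized in buffer A (20 mM sodium phosphate pH 6.5, 0.32 M sucrose, 0.1 mM DTT), pelleted at 1500 × g, resuspended at 5 mg protein/mL. Inhibitors at 1 × 10⁻¹⁰ to 10⁻⁴ M. Radiolabelled T→DHT conversion quantified by TLC lane radioactivity against total plate radioactivity. IC50 taken from inhibition curves.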

As usually defined, the IC50 is the concentration needed to halve the response being measured.

On to `C[C@]12CC[C@H](OC(=O)C3CCCCCC3)CC1=CC[C@@H]1[C@@H]2CC[C@]2(C)C(C(=O)Cn3cncn3)=CC[C@@H]12`, for which the “growth inhibition (GI)” value with PC-3, with MCF7 and in the assay with SK-LU-1 was “inactive” each time. Also, the IC50 result (in [1]; on Androgen receptor) was “Not Active” in each case. The Activity in the assay with Syrian golden hamster [2] is 4.45 mm; in the assay on Syrian golden hamster [3], 78.2 mg; in the assay with Syrian golden hamster [4] it was 203.98 mg.

As for `CC(=O)O[C@H]1CC[C@@]2(C)C(=CC[C@@H]3[C@@H]2CC[C@]2(C)C(C(=O)Cn4cncn4)=CC[C@@H]32)C1`, the inhibition of growth at 50 µM worked out at 56.2% in [5], 59.4% with MCF7 and 74.8% in assay [6]. The IC50 result is “Not Active” in assay [1], 100 µM in assay [7] (read-out: IC50) and “Not Active” on Androgen receptor. Moreover, the Activity was found to be 2.9 mm in the assay on Syrian golden hamster [2], 87.65 mg with Syrian golden hamster [3] and 216.075 mg in the assay on Syrian golden hamster [4].

Turning to `CCC(=O)O[C@H]1CC[C@@]2(C)C(=CC[C@@H]3[C@@H]2CC[C@]2(C)C(C(=O)Cn4cncn4)=CC[C@@H]32)C1`, in the assay on PC-3, the “growth inhibition (GI)” value was “inactive”. Further, the inhibition of growth at 50 µM in the assay on MCF7 is 5.9%; in assay [6], 8.8%. For the same compound, the IC50 is 0.088 µM in [1] (read-out: IC50), “Not Active” in assay [7] and “Not Active” on Androgen receptor. The Activity in the assay on Syrian golden hamster [2] is 2.79 mm; in the assay on Syrian golden hamster [3], 89.55 mg; in the assay with Syrian golden hamster [4], 157.08 mg.

For the compound `C[C@]12CC[C@H](OC(=O)C3CCCCC3)CC1=CC[C@@H]1[C@@H]2CC[C@]2(C)C(C(=O)Cn3cncn3)=CC[C@@H]12`, the “growth inhibition (GI)” value in the assay on PC-3, with MCF7 and in the assay with SK-LU-1 was “inactive” each time. The IC50 entry (in assay [1]; in assay [7]; on Androgen receptor) was “Not Active” throughout. Also, the Activity stood at 3 mm in the assay on Syrian golden hamster [2], 88 mg in the assay on Syrian golden hamster [3] and 150 mg in the assay with Syrian golden hamster [4].

`CCCC(=O)O[C@H]1CC[C@@]2(C)C(=CC[C@@H]3[C@@H]2CC[C@]2(C)C(C(=O)Cn4cncn4)=CC[C@@H]32)C1`: the inhibition of growth at 50 µM in assay [5] was found to be 9.2%; with MCF7 it was 25.6%; in assay [6], 15.6%. For the same compound, the IC50 entry (in [1]; in assay [7]; on Androgen receptor) was “Not Active” throughout. The Activity in the assay with Syrian golden hamster [2] was found to be 2.71 mm; in the assay with Syrian golden hamster [3], 81.3 mg; in the assay with Syrian golden hamster [4], 138.9 mg.

`CC(=O)N1CCN(c2ccc(OCC3COC(Cn4ccnc4)(c4ccc(Cl)cc4Cl)O3)cc2)CC1` (stereo unspecified) [KETOCONAZOLE]: the inhibition of growth at 50 µM stood at 88.5% in [5], 95.2% in the assay on MCF7 and 73.4% in [6].

`C[C@]12CC[C@H](OC(=O)C3CCC3)CC1=CC[C@@H]1[C@@H]2CC[C@]2(C)C(C(=O)Cn3cncn3)=CC[C@@H]12`: the “growth inhibition (GI)” value with PC-3, with MCF7 and in the assay on SK-LU-1 was “inactive” each time. The IC50 entry (in assay [1]; in [7]; at Androgen receptor) was “Not Active” each time. Further, the Activity in the assay on Syrian golden hamster [2] came to 2.14 mm; with Syrian golden hamster [3], 100 mg; in the assay on Syrian golden hamster [4] it was 130 mg.

Take `C[C@]12CC[C@H](OC(=O)C3CCCC3)CC1=CC[C@@H]1[C@@H]2CC[C@]2(C)C(C(=O)Cn3cncn3)=CC[C@@H]12`: the “growth inhibition (GI)” value with PC-3, in the assay on MCF7 and with SK-LU-1 was “inactive” throughout. Besides, the IC50 entry (in [1]; in assay [7]; at Androgen receptor) was “Not Active” each time. Also, the values for the Activity with Syrian golden hamster [2], in the assay with Syrian golden hamster [3] and in the assay with Syrian golden hamster [4] were 2.8 mm, 97 mg and 120 mg, respectively.

For `CCCCC(=O)O[C@H]1CC[C@@]2(C)C(=CC[C@@H]3[C@@H]2CC[C@]2(C)C(C(=O)Cn4cncn4)=CC[C@@H]32)C1`, the inhibition of growth at 50 µM was found to be 38.2% in [5], 38.5% in the assay with MCF7 and 20.2% in [6]. For the same compound, the concentration for half-maximal inhibition (IC50) was 0.32 µM in assay [1] (read-out: IC50), “Not Active” in [7] and “Not Active” on Androgen receptor. The Activity in the assay on Syrian golden hamster [2] turned out to be 3.71 mm; with Syrian golden hamster [3], 82.3 mg; with Syrian golden hamster [4] it was 180.03 mg.

For `C[C@]12CC[C@H](OC(=O)C3CC3)CC1=CC[C@@H]1[C@@H]2CC[C@]2(C)C(C(=O)Cn3cncn3)=CC[C@@H]12`, the “growth inhibition (GI)” value in the assay with PC-3, with MCF7 and with SK-LU-1 was “inactive” each time. Besides, the IC50 entry is “Not Active” in [1], 118 µM in assay [7] (read-out: IC50) and “Not Active” on Androgen receptor. The Activity in the assay on Syrian golden hamster [2] is 2.88 mm; with Syrian golden hamster [3], 107.48 mg; in the assay on Syrian golden hamster [4], 180.3 mg.

On to `C[C@]12CC[C@H](O)CC1=CC[C@@H]1[C@@H]2CC[C@]2(C)C(C(=O)Cn3cncn3)=CC[C@@H]12`, for which the inhibition of growth at 50 µM in assay [5] came to 61.3%; in the assay on MCF7, 62.1%; in [6] it was 88.9%. The IC50 result (in assay [1]; in [7]; on Androgen receptor) was “Not Active” each time. For the same compound, the figures for the Activity with Syrian golden hamster [2], with Syrian golden hamster [3] and in the assay with Syrian golden hamster [4] were 3.05 mm, 89 mg and 163.33 mg, respectively.

For the compound `CCCCCC(=O)O[C@H]1CC[C@@]2(C)C(=CC[C@@H]3[C@@H]2CC[C@]2(C)C(C(=O)Cn4cncn4)=CC[C@@H]32)C1`, the results for the inhibition of growth at 50 µM (in [5]; in the assay on MCF7; in assay [6]) were 16.9%, 14.4% and 6.4%, respectively. For the same compound, the results for the IC50 (in assay [1] (read-out: IC50); in assay [7]; at Androgen receptor) were 100 µM, “Not Active” and “Not Active”, respectively. The Activity in the assay with Syrian golden hamster [2] is 2.8 mm; in the assay with Syrian golden hamster [3], 86.9 mg; in the assay with Syrian golden hamster [4] it was 200 mg.
